Reference: EPA's CvTdb concentration-time database

Columns and labels:
Hamster = assay: concentration in plasma after dosing; details: dosed: 2,4-Dichlorophenoxyacetic acid, Male, Syrian Golden
Method in brief: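 Points were largely digitised from plot screenshots with WebPlotDigitizer or otherwise copied from tables, and they remain in the units each source reported. They come from published in vivo toxicokinetic studies and two structured collections. Sampling and analytical methods follow each source and were often not reported.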

Mouse [1] = assay: concentration in plasma after dosing; details: 2 h; dosed: 2-Hydroxy-4-methoxybenzophenone; 500 mg/kg; oral; Male; B6C3F1
Mouse [2] = assay: concentration in plasma after dosing; details: 2.5 min; dosed: 2-Hydroxy-4-methoxybenzophenone; 250 mg/kg; oral; Male; B6C3F1
Rat [3] = assay: concentration in plasma after dosing; details: dosed: Methyleugenol, 37 mg/kg, iv, Female, F344
Rat [4] = assay: concentration in plasma after dosing; details: dosed: Methyleugenol, 37 mg/kg, oral, Male, F344/N
Rat [5] = assay: concentration in liver after dosing; details: 48 h; dosed: Perfluorohexane-1-sulphonic acid – potassium salt; 16 mg/kg; oral; Female; Harlan Sprague Dawley
Rat [6] = assay: concentration in plasma after dosing; details: dosed: Perfluorohexane-1-sulphonic acid – potassium salt, 4 mg/kg, oral, Male, F344
Rat [7] = assay: concentration in plasma after dosing; details: 0.25 h; dosed: Primidone; 80 mg/kg; oral; Female; Harlan Sprague-Dawley
Rat [8] = assay: concentration in plasma after dosing; details: 3 h; dosed: Primidone; 30 mg/kg; oral; Female; F344
Rat [9] = assay: concentration in plasma after dosing; details: 0.25 h; dosed: Primidone; 30 mg/kg; oral; Male; F344
Rat [10] = assay: concentration in plasma after dosing; details: 0.25 h; dosed: Primidone; 30 mg/kg; oral; Male; F344; remark: listed apart in the source
Rat [11] = assay: concentration in plasma after dosing; details: 3 h; dosed: Primidone; 130 mg/kg; oral; Male; Harlan Sprague Dawley
Rat [12] = assay: concentration in plasma after dosing; details: 40 h; dosed: Pyridine; 100 mg/kg; oral; Male; F344
Rat [13] = assay: concentration in plasma after dosing; details: 2 h; dosed: Pyridine; 25 mg/kg; oral; Female; Harlan Sprague-Dawley
Rat [14] = assay: concentration in plasma after dosing; details: dosed: Pyridine, 5 mg/kg, iv, Male, F344
Rat [15] = assay: concentration in brain after dosing; details: 2.5 h; dosed: 76231-76-0; 3.0 mg/kg; iv; Female; F344

O=C(O)COc1ccc(Cl)cc1Cl [2,4-Dichlorophenoxyacetic acid]
concentration in plasma [ng/mL], Hamster
Details | 2.0 mg/kg | 8.0 mg/kg | 40 mg/kg
0.25 h, iv | – | 21300 | –
0.25 h, oral | 7560 | 16500 | 68500
0.5 h, oral | – | 3990 | 84200
1 h, iv | – | 1050 | –
1 h, oral | – | 5860 | 19100
1.5 h, iv | – | 915 | –
1.5 h, oral | – | 1080 | 29600
2 h, iv | – | 186 | –
2 h, oral | – | 1120 | 25400
2.5 h, oral | 1930 | – | –
2.5 min, iv | – | 127000 | –
2.5 min, oral | 217 | – | –
4 h, oral | – | 820 | 2830
5 min, iv | – | 77100 | –
5 min, oral | 453 | 19500 | 81600
6 h, oral | – | 1350 | 2700
10 min, iv | – | 42400 | –
10 min, oral | 2080 | – | –
20 min, iv | – | 20700 | –
40 min, iv | – | 3980 | –

O=C(c1ccccc1)c1ccc(O)cc1O [2,4-Dihydroxybenzophenone]
Details | concentration in plasma [ng/mL]
Mouse [1] | 318
Mouse [2] | 149

C=CCc1ccc(OC)c(OC)c1 [Methyleugenol]
concentration in plasma [ng/mL]
Details | 0.5 h | 0.75 h | 2 h | 5 min
Rat [3] | 1330 | 535 | – | –
Rat [4] | – | – | 41.7 | 191

O=S(=O)([O-])C(F)(F)C(F)(F)C(F)(F)C(F)(F)C(F)(F)C(F)(F)F.[K+] [Perfluorohexane-1-sulphonic acid – potassium salt]
Details | concentration in liver [ng/g]
Rat [5] | 13300

Rat [6]
Details | concentration in plasma [ng/mL]
3 h | 29800
192 h | 18200
1200 h | 6240

CCC1(c2ccccc2)C(=O)NCNC1=O [Primidone]
Details | concentration in plasma [ng/mL]
Rat [7] | 12500
Rat [8] | 19900
Rat [9] | 8900
Rat [10] | 7800
Rat [11] | 108000

c1ccncc1 [Pyridine]
Details | concentration in plasma [ng/mL]
Rat [12] | 20000
Rat [13] | 17100

Rat [14]
Details | concentration in plasma [ng/mL]
0.05 h | 4210
4 h | 2060

CC(C)[C@]12CC(=O)[C@H](C)[C@H]1C2 [alpha-Thujone]
Details | concentration in brain [ng/g]
Rat [15] | 15.2
